The source of these data is publication PMC10213863 (Cell Reports Medicine, 2023).

In one assay the target is T1, TLR7 (Mus musculus, UniProt P58681).
T1 sequence (P58681 27-1050): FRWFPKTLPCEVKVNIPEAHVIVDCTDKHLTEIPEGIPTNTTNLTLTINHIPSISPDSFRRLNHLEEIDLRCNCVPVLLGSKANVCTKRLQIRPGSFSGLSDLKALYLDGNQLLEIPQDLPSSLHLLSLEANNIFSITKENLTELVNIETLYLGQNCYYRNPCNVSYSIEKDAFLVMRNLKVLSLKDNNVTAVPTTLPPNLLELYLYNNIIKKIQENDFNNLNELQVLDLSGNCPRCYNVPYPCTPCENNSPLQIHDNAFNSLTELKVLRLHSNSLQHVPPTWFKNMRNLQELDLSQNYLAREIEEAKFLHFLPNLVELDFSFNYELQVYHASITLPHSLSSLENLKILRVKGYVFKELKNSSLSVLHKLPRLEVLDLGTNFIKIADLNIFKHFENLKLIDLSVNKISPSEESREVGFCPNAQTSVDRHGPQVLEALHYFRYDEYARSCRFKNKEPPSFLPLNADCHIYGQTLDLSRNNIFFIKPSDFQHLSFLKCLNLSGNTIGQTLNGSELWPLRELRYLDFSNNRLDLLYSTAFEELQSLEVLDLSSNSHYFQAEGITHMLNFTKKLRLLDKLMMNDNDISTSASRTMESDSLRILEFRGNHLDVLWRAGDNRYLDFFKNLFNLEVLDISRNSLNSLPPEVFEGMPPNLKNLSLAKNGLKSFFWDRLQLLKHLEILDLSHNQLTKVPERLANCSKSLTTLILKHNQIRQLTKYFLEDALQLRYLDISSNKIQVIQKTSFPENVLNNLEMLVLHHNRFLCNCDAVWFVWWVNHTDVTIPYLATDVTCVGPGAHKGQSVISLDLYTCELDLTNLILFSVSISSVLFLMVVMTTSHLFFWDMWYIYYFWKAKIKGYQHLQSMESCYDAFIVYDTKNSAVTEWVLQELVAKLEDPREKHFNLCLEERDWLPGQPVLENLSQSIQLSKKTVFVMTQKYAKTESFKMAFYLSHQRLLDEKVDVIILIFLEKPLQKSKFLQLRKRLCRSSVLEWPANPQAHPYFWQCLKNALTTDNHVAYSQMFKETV
As to the kind of experiment: Acute cytokine release in vivo assay, TLR7 agonist. Particulars: 129/Sv mice; single p.o. dose 1.5 or 15 mg/kg. A digest of the protocol:
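129/Sv mice (5 per group) got test compound orally in 0.5% methylcellulose/0.5% Tween-80, or vehicle alone. At 1 h they were injected i.v. with the TLR agonist (line 1: 20 μg R0006; line 2: CpG1585), each pre-complexed with 140 μg DOTAP in HBSS. At 3 h, EDTA blood was taken. Plasma IFN-α (both lines) and TNF were measured by ELISA, single technical replicate per mouse. Serum drug levels were measured by LC-MS/MS.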

In a further assay the target is TLR4 (Homo sapiens, UniProt O00206). Description: Human whole blood assay, LPS-TNF. It is filed as cell-based. A digest of the protocol:
(§1)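 Fresh human blood or 129/Sv mouse blood was taken into citrate and diluted 1:1 with RPMI1640. It was pre-incubated 30 min at 37°C, 5% CO2 with increasing concentrations of test compound or 0.25% v/v DMSO (final). Blood was then stimulated with TLR agonists at doses from earlier work, or with R848 (3 μM), and cytokines were quantified. Viability was checked by ATPlite luminescence.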

Assay [1] deals with T2, TLR8 (Homo sapiens, UniProt Q9NR97).
T2 sequence (Q9NR97 27-1041): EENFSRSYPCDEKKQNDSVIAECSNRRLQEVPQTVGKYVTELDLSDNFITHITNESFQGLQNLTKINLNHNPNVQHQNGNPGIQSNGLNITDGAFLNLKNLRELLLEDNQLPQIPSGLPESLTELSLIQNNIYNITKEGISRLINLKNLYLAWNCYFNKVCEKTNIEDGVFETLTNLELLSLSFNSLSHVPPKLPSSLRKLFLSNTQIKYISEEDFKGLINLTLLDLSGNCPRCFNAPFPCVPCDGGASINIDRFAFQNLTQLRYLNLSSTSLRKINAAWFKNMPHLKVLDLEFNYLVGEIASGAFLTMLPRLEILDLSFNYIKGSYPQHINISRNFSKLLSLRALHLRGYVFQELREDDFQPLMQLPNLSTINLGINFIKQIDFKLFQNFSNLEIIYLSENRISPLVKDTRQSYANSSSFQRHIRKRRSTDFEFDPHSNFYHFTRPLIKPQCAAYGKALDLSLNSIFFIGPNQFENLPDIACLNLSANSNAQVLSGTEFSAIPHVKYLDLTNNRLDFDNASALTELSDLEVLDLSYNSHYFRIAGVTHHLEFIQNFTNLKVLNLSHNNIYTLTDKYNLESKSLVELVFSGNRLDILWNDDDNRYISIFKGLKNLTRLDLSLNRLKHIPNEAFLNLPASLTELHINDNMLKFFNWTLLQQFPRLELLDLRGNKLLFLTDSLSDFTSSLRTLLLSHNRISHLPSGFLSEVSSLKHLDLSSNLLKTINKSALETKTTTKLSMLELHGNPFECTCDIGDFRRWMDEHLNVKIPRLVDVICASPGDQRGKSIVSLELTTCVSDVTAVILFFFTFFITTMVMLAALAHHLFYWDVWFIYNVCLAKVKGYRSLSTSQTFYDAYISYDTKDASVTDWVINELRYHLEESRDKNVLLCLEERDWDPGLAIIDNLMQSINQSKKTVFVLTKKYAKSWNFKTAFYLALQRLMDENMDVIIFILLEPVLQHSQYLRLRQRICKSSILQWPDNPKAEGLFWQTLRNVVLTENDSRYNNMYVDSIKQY
As to the kind of experiment: Human whole blood assay, ssRNA-TNF. The assay is classed as cell-based. Put shortly:
as §1

The target in a further assay is IL-1 receptor (IL-1R) (Homo sapiens, UniProt P14778). As to the kind of experiment: Human PBMC cytokine secretion, IL-1 receptor agonist. The assay is classed as cell-based. Particulars: human PBMCs; up to 10 μM; n = 5 donors, data not shown. Put shortly:
(§2)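 Human PBMCs were pre-incubated 30 min with test compound, then stimulated with the respective TLR or IL-1R agonist at doses from earlier work. Cytokines in supernatants were quantified by immunoassay. Viability across the dose range was checked by CellTiter-Glo.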

The target of assay [2] is T2, TLR8. Description: Human PBMC assay, ssRNA-induced TNF. It is filed as cell-based. Put shortly:
as §2

Sequence of IL-1 receptor (IL-1R) (P14778 18-569): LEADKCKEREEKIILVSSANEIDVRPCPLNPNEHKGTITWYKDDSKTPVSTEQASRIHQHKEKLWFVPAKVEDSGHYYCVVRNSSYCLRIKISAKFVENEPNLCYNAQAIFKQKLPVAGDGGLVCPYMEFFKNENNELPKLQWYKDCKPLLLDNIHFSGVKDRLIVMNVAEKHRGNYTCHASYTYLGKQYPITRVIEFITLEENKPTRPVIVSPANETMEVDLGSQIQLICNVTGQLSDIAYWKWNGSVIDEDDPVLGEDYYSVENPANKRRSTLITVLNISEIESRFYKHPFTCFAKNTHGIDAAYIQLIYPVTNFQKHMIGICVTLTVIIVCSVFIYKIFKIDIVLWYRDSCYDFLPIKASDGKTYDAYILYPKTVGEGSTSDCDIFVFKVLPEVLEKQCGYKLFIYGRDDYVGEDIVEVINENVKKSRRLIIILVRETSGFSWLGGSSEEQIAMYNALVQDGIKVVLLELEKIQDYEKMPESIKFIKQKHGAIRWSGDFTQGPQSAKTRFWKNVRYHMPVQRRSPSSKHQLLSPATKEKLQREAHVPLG
Sequence of TLR4 (O00206 24-839): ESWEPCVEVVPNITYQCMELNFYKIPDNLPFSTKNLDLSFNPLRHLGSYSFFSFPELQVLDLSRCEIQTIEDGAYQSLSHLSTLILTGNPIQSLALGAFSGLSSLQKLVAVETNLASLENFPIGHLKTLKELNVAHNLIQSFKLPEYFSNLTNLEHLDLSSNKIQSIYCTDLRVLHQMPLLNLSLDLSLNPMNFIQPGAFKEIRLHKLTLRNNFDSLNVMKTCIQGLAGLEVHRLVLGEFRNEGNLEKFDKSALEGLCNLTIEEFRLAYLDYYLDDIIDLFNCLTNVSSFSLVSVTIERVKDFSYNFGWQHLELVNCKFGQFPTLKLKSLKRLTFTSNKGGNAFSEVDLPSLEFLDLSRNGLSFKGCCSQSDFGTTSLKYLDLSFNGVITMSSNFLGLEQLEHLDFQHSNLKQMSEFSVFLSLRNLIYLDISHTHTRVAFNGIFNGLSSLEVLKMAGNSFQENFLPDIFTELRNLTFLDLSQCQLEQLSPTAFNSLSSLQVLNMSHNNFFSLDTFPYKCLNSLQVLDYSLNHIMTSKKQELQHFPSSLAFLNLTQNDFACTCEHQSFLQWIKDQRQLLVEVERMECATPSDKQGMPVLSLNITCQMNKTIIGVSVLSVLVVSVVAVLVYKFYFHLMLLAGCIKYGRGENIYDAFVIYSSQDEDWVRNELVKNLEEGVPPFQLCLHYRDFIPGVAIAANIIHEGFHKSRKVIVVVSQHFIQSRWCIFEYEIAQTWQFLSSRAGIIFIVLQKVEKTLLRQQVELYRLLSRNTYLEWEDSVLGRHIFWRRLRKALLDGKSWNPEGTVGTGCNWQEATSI
Sequence of TLR4 (Q9Y6Y9 19-160 partner): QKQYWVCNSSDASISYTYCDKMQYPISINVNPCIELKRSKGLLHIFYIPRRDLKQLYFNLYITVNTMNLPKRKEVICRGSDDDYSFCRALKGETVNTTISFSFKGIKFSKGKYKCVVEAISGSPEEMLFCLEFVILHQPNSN

For `Cc1cc(N2CCc3c(c(C)nn3CC34CCC(NC(=O)[C@@H]5COCCN5)(CC3)CC4)C2)c2cnn(C)c2n1` [MHV370, (S)-N-(4-((5-(1,6-dimethyl-1H-pyrazolo[3,4-b]pyridin-4-yl)-3-methyl-4,5,6,7-tetrahydro-1H-pyrazolo[4,3-c]pyridin-1-yl)methyl)bicyclo[2.2.2]octan-1-yl)morpholine-3-carboxamide], at TLR7, the “TLR7-dependent IFN-α and TNF production in plasma” value is reported as “efficiently inhibited”. Further, the “activity following TLR4 activation” value on TLR4 was “inactive”. Also, the IC50 (usually the concentration that inhibits the measured activity by half) against TLR8 [1] is 31 ± 4.4 nM; against TLR8 [2], 70 ± 7.4 nM. The “interference with cytokine secretion, IL-1R agonist” value on IL-1 receptor (IL-1R) is on record as “did not significantly interfere”.
